# Laboratory results reported in ChEMBL document CHEMBL4130629 (J Med Chem, 2018).
# Experiments:
# MT2 = experiment: Cytotoxicity against human MT2 cells assessed as decrease in cell viability after 3 days […]; type: functional; conditions: MT2, 72 h
# [1] = Permeability in human Caco2 cells; type: ADME, cell-based; conditions: Caco-2, read-out: permeability
# [2] = Metabolic stability in human liver microsomes assessed as parent compound remaining after 10 mins; type: ADME, microsome; conditions: read-out: Stability
# Outline: (§1)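 Compound at 3 μM was incubated with human or rat liver microsomes, and the percentage of parent compound remaining was measured after 10 min.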
# [3] = Metabolic stability in rat liver microsomes assessed as parent compound remaining after 10 mins; type: ADME, microsome; conditions: read-out: Stability; outline: as §1
# [4] = system: Human immunodeficiency virus 1; experiment: Antiviral activity against ENV pseudotyped CCR5-tropic HIV1 […] infected in human HeLa67 cells after 3 days by luciferase reporter gene assay; type: functional, organism-based; conditions: Human immunodeficiency virus 1, HeLa67, 72 h
# Outline: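 Single-cycle infection with env-deleted, luciferase-reporter HIV-1 pseudotyped with the JRFL (CCR5) envelope, supplied by transfection; viral titers normalized by luminescence without compound. HeLa 67 cells were infected in the presence of compounds given as 3-fold serial dilutions made from 30 mM DMSO stocks.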
# [5] = Half life in human liver microsomes; type: ADME, microsome
Papp [1],remaining at 10 min [2],remaining at 10 min [3],EC50 [4],half-life [5],SMILES,CC50 (MT2)
19.5 ×10⁻⁶ cm/s,77%,83%,0.03 nM,,COc1cnc(-n2cc(F)cn2)c2[nH]cc(C(=O)C(=O)N3CCN(C(=O)c4ccccc4)CC3)c12,75000 nM
,92%,91%,0.16 nM,,COc1cnc(-n2ccc(N)n2)c2[nH]cc(C(=O)C(=O)N3CCN(C(=O)c4ccccc4)[C@H](C)C3)c12,> 300000 nM
3.9 ×10⁻⁶ cm/s,,,0.13 nM,13 min,COc1cnc(-c2ccsc2)c2[nH]cc(C(=O)C(=O)N3CCN(C(=O)c4ccccc4)CC3)c12,43000 nM
,,,0.33 nM,,COc1cnc(-c2ccncc2)c2[nH]cc(C(=O)C(=O)N3CCN(C(=O)c4ccccc4)CC3)c12,6000 nM
,,,19.8 nM,,COc1cnc(-n2ccc(CN(C)C)n2)c2[nH]cc(C(=O)C(=O)N3CCN(C(=O)c4ccccc4)[C@H](C)C3)c12,> 300000 nM
,,95%,0.52 nM,,COc1cnc(-n2cnc(C)n2)c2[nH]cc(C(=O)C(=O)N3CCN(C(=O)c4ccccc4)[C@@H](C)C3)c12,> 300000 nM
,,,0.1 nM,,CNC(=O)c1ncn(-c2ncc(OC)c3c(C(=O)C(=O)N4CCN(C(=O)c5ccccc5)CC4)c[nH]c23)n1,> 300000 nM
< 1.5 ×10⁻⁶ cm/s,,,0.09 nM,41 min,COc1cnc(-c2cccnc2)c2[nH]cc(C(=O)C(=O)N3CCN(C(=O)c4ccccc4)CC3)c12,10000 nM
< 1.5 ×10⁻⁶ cm/s,68%,91%,0.03 nM,,COc1cnc(-n2cnc(SC)n2)c2[nH]cc(C(=O)C(=O)N3CCN(C(=O)c4ccccc4)CC3)c12,> 300000 nM
< 1.5 ×10⁻⁶ cm/s,,,0.04 nM,> 100 min,COc1cnc(-c2cnc(O)cn2)c2[nH]cc(C(=O)C(=O)N3CCN(C(=O)c4ccccc4)CC3)c12,> 300000 nM
1.5 ×10⁻⁶ cm/s,,,0.03 nM,19 min,COc1cnc(-c2cncs2)c2[nH]cc(C(=O)C(=O)N3CCN(C(=O)c4ccccc4)CC3)c12,297000 to 300000 nM
21.6 ×10⁻⁶ cm/s,94%,100%,1.43 nM,,COc1cnc(-n2nccc2C)c2[nH]cc(C(=O)C(=O)N3CCN(C(=O)c4ccccc4)CC3)c12,> 300000 nM
,,,0.02 nM,21 min,CNc1cnc(-c2ncc(OC)c3c(C(=O)C(=O)N4CCN(C(=O)c5ccccc5)CC4)c[nH]c23)cn1,> 95000 nM
< 1.5 ×10⁻⁶ cm/s,97%,95%,0.09 nM,,COCc1ncn(-c2ncc(OC)c3c(C(=O)C(=O)N4CCN(C(=O)c5ccccc5)CC4)c[nH]c23)n1,> 300000 nM
,,,6.54 nM,,COc1cnc(-n2cnc(C(=O)N3CCN(C)CC3)n2)c2[nH]cc(C(=O)C(=O)N3CCN(C(=O)c4ccccc4)CC3)c12,> 150000 nM
1.5 to 4.1 ×10⁻⁶ cm/s,100%,100%,0.27 nM,,COc1cnc(-n2ccc(CN(C)C)n2)c2[nH]cc(C(=O)C(=O)N3CCN(C(=O)c4ccccc4)CC3)c12,> 150000 nM
,,,1.04 nM,,COc1cnc(-c2cnccn2)c2[nH]cc(C(=O)C(=O)N3CCN(C(=O)c4ccccn4)[C@@H](C)C3)c12,267000 to 300000 nM
4.6 ×10⁻⁶ cm/s,,,0.11 nM,29 min,COc1cnc(-c2ccoc2)c2[nH]cc(C(=O)C(=O)N3CCN(C(=O)c4ccccc4)CC3)c12,146000 nM
,,,0.91 nM,8 min,COc1cccc(-c2ncc(OC)c3c(C(=O)C(=O)N4CCN(C(=O)c5ccccc5)CC4)c[nH]c23)n1,64000 nM
7.2 ×10⁻⁶ cm/s,,,0.37 nM,37 min,COc1cnc(-c2ncco2)c2[nH]cc(C(=O)C(=O)N3CCN(C(=O)c4ccccc4)CC3)c12,15000 nM
2.4 ×10⁻⁶ cm/s,,,0.17 nM,29 min,COc1cnc(-c2cccnn2)c2[nH]cc(C(=O)C(=O)N3CCN(C(=O)c4ccccc4)CC3)c12,> 300000 nM
21.7 ×10⁻⁶ cm/s,,,0.11 nM,39 min,COc1cnc(-c2cscn2)c2[nH]cc(C(=O)C(=O)N3CCN(C(=O)c4ccccc4)CC3)c12,
,,,0.13 nM,,COc1ncn(-c2ncc(OC)c3c(C(=O)C(=O)N4CCN(C(=O)c5ccccc5)CC4)c[nH]c23)n1,285000 nM
6.6 ×10⁻⁶ cm/s,,,0.09 nM,13 min,COc1cnc(-c2cccc(N)n2)c2[nH]cc(C(=O)C(=O)N3CCN(C(=O)c4ccccc4)CC3)c12,122000 nM
,68%,85%,0.07 nM,,COc1cnc(-n2nccc2N)c2[nH]cc(C(=O)C(=O)N3CCN(C(=O)c4ccccc4)[C@H](C)C3)c12,> 300000 nM

Papp [1],remaining at 10 min [2],remaining at 10 min [3],EC50 [4],half-life [5],SMILES,CC50 (MT2)
,,,0.14 nM,,COc1cnc(-n2cnc(N3CCN(C)CC3)n2)c2[nH]cc(C(=O)C(=O)N3CCN(C(=O)c4ccccc4)CC3)c12,> 300000 nM
,,,0.02 nM,,COc1cnc(-n2ccc(-c3cccc(-c4nn[nH]n4)c3)n2)c2[nH]cc(C(=O)C(=O)N3CCN(C(=O)c4ccccc4)CC3)c12,128000 nM
13.4 ×10⁻⁶ cm/s,,,0.13 nM,15 min,COc1cnc(-c2ccccn2)c2[nH]cc(C(=O)C(=O)N3CCN(C(=O)c4ccccc4)CC3)c12,4000 nM
17 ×10⁻⁶ cm/s,,,0.04 nM,19 min,COc1cnc(-c2cnccn2)c2[nH]cc(C(=O)C(=O)N3CCN(C(=O)c4ccccc4)CC3)c12,3460 nM
,,,0.015 nM,,CCCSc1ncn(-c2ncc(OC)c3c(C(=O)C(=O)N4CCN(C(=O)c5ccccc5)CC4)c[nH]c23)n1,7000 nM
13.4 ×10⁻⁶ cm/s,,,0.59 nM,12 min,COc1cnc(-c2cccc(C)n2)c2[nH]cc(C(=O)C(=O)N3CCN(C(=O)c4ccccc4)CC3)c12,30000 nM
6.6 ×10⁻⁶ cm/s,,,0.12 nM,18 min,COc1cnc(-c2cccs2)c2[nH]cc(C(=O)C(=O)N3CCN(C(=O)c4ccccc4)CC3)c12,36000 nM
37.8 ×10⁻⁶ cm/s,,,0.11 nM,15 min,COc1cnc(-c2ccncn2)c2[nH]cc(C(=O)C(=O)N3CCN(C(=O)c4ccccc4)CC3)c12,285000 to 300000 nM
< 1.5 ×10⁻⁶ cm/s,95%,99%,0.17 nM,,COc1cnc(-n2cnc(N)n2)c2[nH]cc(C(=O)C(=O)N3CCN(C(=O)c4ccccc4)[C@H](C)C3)c12,> 300000 nM
21.9 ×10⁻⁶ cm/s,95%,95%,0.08 nM,,COc1cnc(-n2cncn2)c2[nH]cc(C(=O)C(=O)N3CCN(C(=O)c4ccccc4)[C@H](C)C3)c12,> 300000 nM
10.6 ×10⁻⁶ cm/s,,,1.28 nM,32 min,COc1cnc(-c2ncccn2)c2[nH]cc(C(=O)C(=O)N3CCN(C(=O)c4ccccc4)CC3)c12,> 300000 nM
< 1 ×10⁻⁶ cm/s,,,0.26 nM,47 min,COc1cnc(-c2cc[nH]n2)c2[nH]cc(C(=O)C(=O)N3CCN(C(=O)c4ccccc4)CC3)c12,3000 nM
,,,,,COc1cnc(-n2cc(C)cn2)c2[nH]cc(C(=O)C(=O)N3CCN(C(=O)c4ccccc4)CC3)c12,243000 nM
,,,0.1 nM,,COc1cnc(-n2cnc(C(=O)N(C)C)n2)c2[nH]cc(C(=O)C(=O)N3CCN(C(=O)c4ccccc4)CC3)c12,> 300000 nM
8.6 ×10⁻⁶ cm/s,,,0.02 nM,19 min,COc1cnc(-c2ccco2)c2[nH]cc(C(=O)C(=O)N3CCN(C(=O)c4ccccc4)CC3)c12,281000 to 300000 nM
3.3 ×10⁻⁶ cm/s,,,0.04 nM,68 min,COc1cnc(-c2cnc(N)cn2)c2[nH]cc(C(=O)C(=O)N3CCN(C(=O)c4ccccc4)CC3)c12,20000 nM
,,,0.78 nM,,CCCS(=O)(=O)c1ncn(-c2ncc(OC)c3c(C(=O)C(=O)N4CCN(C(=O)c5ccccc5)CC4)c[nH]c23)n1,207000 nM
,,,0.06 nM,26 min,COc1cnc(-c2cnc(N)s2)c2[nH]cc(C(=O)C(=O)N3CCN(C(=O)c4ccccc4)CC3)c12,> 250000 nM
< 1.5 ×10⁻⁶ cm/s,,,0.02 nM,17 min,COc1cnc(-c2nccs2)c2[nH]cc(C(=O)C(=O)N3CCN(C(=O)c4ccccc4)CC3)c12,> 150000 nM
,,,0.03 nM,,COc1cnc(-n2ccc(-c3ccc(-c4nn[nH]n4)cc3)n2)c2[nH]cc(C(=O)C(=O)N3CCN(C(=O)c4ccccc4)CC3)c12,> 300000 nM
,,,0.1 nM,17 min,CCOc1ncc(-c2ncc(OC)c3c(C(=O)C(=O)N4CCN(C(=O)c5ccccc5)CC4)c[nH]c23)s1,> 300000 nM
,,,0.26 nM,,COc1cnc(-c2cn(C)c(=O)cn2)c2[nH]cc(C(=O)C(=O)N3CCN(C(=O)c4ccccc4)CC3)c12,> 150000 nM
1.5 to 2.2 ×10⁻⁶ cm/s,,,0.06 nM,21 min,COc1cnc(-c2cncc(N)n2)c2[nH]cc(C(=O)C(=O)N3CCN(C(=O)c4ccccc4)CC3)c12,14000 nM
< 1.5 ×10⁻⁶ cm/s,,,0.19 nM,48 min,COc1cnc(-c2ccnnc2)c2[nH]cc(C(=O)C(=O)N3CCN(C(=O)c4ccccc4)CC3)c12,14000 nM
14.1 ×10⁻⁶ cm/s,,,0.03 nM,7 min,CCc1ncc(-c2ncc(OC)c3c(C(=O)C(=O)N4CCN(C(=O)c5ccccc5)CC4)c[nH]c23)s1,120000 nM
